# Measured values as given in ChEMBL document CHEMBL4376814, “Novel cyclin-dependent kinase 9 (CDK9) inhibitor with suppression of cancer stemness activity against non-small-cell lung cancer” (Eur J Med Chem, 2019).
# Activity calls are given as the source filed them. No cut-off for these calls is given here.
# How the values were obtained:
# [1] = system: U-937; assay: Antiproliferative activity against human U937 cells assessed as inhibition of cell viability after 72 hrs by CCK-8 assay; type: functional, cell-based; conditions: U-937, 72 h
# Procedure, shortened: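 Cells kept at 37 °C, 5% CO2 in DMEM or RPMI-1640 with 10% FBS and 1% penicillin/streptomycin, then seeded at 3000 cells/well (adherent) or 10,000 cells/well (suspension). Exposed to a range of concentrations for 72 h. CCK-8 added for 1-4 h before reading A450. […] Three independent experiments.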
# [2] = system: A549; assay: Induction of apoptosis in human A549 cells after 48 hrs by AnnexinV-FITC staining-based flow cytometric analysis; type: functional, cell-based
# [3] = system: A549; assay: Induction of apoptosis in human A549 cells assessed as activation of caspase 3 at 0.25 to 1 uM after 24 hrs by Western blot analysis; type: functional, cell-based
# Procedure, shortened: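 A549 or H1299 cells exposed to the indicated concentrations for 24 h. Protein extracts then immunoblotted for apoptosis-pathway proteins (Bcl2, Bim, cleaved caspase 3).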
# [4] = system: NCI-H1299; assay: Downregulation of SOX2 in human H1299 cells at 0.25 to 1 uM by Western blot analysis; type: functional, cell-based
# [5] = Intrinsic clearance in Sprague-Dawley rat liver microsomes at 2 uM in presence of NADPH measured up to 1 hr by HPLC analysis; type: ADME, Microsome
# [6] = target: Activin receptor type-1B (Homo sapiens) (UniProt P36896); assay: Inhibition of recombinant human ALK4 (150 to end residues) at 1 uM using casein as substrate measured after 40 mins in presence of [gamma33P]ATP by scintillation counting method relative to control
# [7] = target: Mitogen-activated protein kinase kinase kinase 5 (Homo sapiens) (UniProt Q99683); assay: Inhibition of recombinant human ASK1 (649 to 946 residues) at 1 uM using myelin basic protein as substrate measured after 40 mins in presence of [gamma33P]ATP by scintillation counting method relative to control
# [8] = species on record: Homo sapiens; assay: Inhibition of recombinant human BrSK2 […] mutant (2 to end residues) at 1 uM using KKLNRTLSFAEPG as substrate measured after 40 mins in presence of [gamma33P]ATP by scintillation counting method relative to control
# [9] = target: Mitogen-activated protein kinase kinase kinase 11 (Homo sapiens) (UniProt Q16584); assay: Inhibition of human MLK3 at 1 uM by radiometric method relative to control
# Procedure, shortened: (§1)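 Percent inhibition of kinase activity at a single compound concentration, measured by the outsourced Eurofins KinaseProfiler panel. Values are the mean of two independent experiments.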
# [10] = target: Serine/threonine-protein kinase 3 (Homo sapiens) (UniProt Q13188); assay: Inhibition of recombinant human MST2 (2 to end residues) at 1 uM using myelin basic protein as substrate measured after 40 mins in presence of [gamma33P]ATP by scintillation counting method relative to control
# [11] = target: Casein kinase I isoform gamma-1 (Homo sapiens) (UniProt Q9HCP0); assay: Inhibition of recombinant human CK1gamma1 (25 to 355 residues) at 1 uM using KRRRALS(p)VASLPGL as substrate measured after 40 mins in presence of [gamma33P]ATP by scintillation counting method relative to control
# Procedure, shortened: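 Single-point inhibition at 1 µM was measured in the Eurofins KinaseProfiler panel. Values are the mean of two independent experiments.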
# [12] = target: Casein kinase II subunit alpha (Homo sapiens) (UniProt P68400); assay: Inhibition of full length recombinant human CK2alpha1 at 1 uM using RRRDDDSDDD as substrate measured after 40 mins in presence of [gamma33P]ATP by scintillation counting method relative to control
# [13] = target: Serine/threonine-protein kinase PAK 3 (Homo sapiens) (UniProt O75914); assay: Inhibition of recombinant full-length human PAK3 at 1 uM using RRRLSFAEPG as substrate measured after 40 mins in presence of [gamma33P]ATP by scintillation counting method relative to control
# [14] = target: Serine/threonine-protein kinase PAK 6 (Homo sapiens) (UniProt Q9NQU5); assay: Inhibition of recombinant human PAK6 (382 to end residues) at 1 uM using RRRLSFAEPG as substrate measured after 40 mins in presence of [gamma33P]ATP by scintillation counting method relative to control
# [15] = target: Platelet-derived growth factor receptor alpha (Homo sapiens) (UniProt P16234); assay: Inhibition of recombinant human PDGFRalpha (550 to end residues) at 1 uM using poly[Glu:Tyr] (4:1) as substrate measured after 40 mins in presence of [gamma33P]ATP by scintillation counting method relative to control
# [16] = target: Proto-oncogene tyrosine-protein kinase Src (Homo sapiens) (UniProt P12931); assay: Inhibition of recombinant full-length human cSRC at 1 uM using KVEKIGEGTYGVVYK as substrate measured after 40 mins in presence of [gamma33P]ATP by scintillation counting method relative to control
# [17] = target: Focal adhesion kinase 1 (Homo sapiens) (UniProt Q05397); assay: Inhibition of recombinant human FAK (411 to 686 residues) at 1 uM using EEEEYEEEEEEYYIIEEEEEEYEEEEEEYYEEEEEEKKKK as substrate measured after 40 mins in presence of [gamma33P]ATP by scintillation counting method relative to control
# [18] = target: Insulin-like growth factor 1 receptor (Homo sapiens) (UniProt P08069); assay: Inhibition of recombinant human activated IGF1R (959 to end residues) at 1 uM using KKKSPGEYVNIEFG as substrate measured after 40 mins in presence of [gamma33P]ATP by scintillation counting method relative to control
# [19] = target: MAP/microtubule affinity-regulating kinase 3 (Homo sapiens) (UniProt P27448); assay: Inhibition of recombinant full-length human MARK3 at 1 uM using KKKVSRSGLYRSPSMPENLNRPR as substrate measured after 40 mins in presence of [gamma33P]ATP by scintillation counting method relative to control
# [20] = target: Tyrosine-protein kinase Srms (Homo sapiens) (UniProt Q9H3Y6); assay: Inhibition of human SRMS at 1 uM by radiometric method relative to control; procedure, shortened: as §1
# [21] = target: Serine/threonine-protein kinase MAK (Homo sapiens) (UniProt P20794); assay: Inhibition of recombinant full-length human MAK at 1 uM using RRRFRPASPLRGPPK as substrate measured after 120 mins in presence of [gamma33P]ATP by scintillation counting method relative to control
# [22] = target: Dual specificity mitogen-activated protein kinase kinase 1 (Homo sapiens) (UniProt Q02750); assay: Inhibition of recombinant full-length human MEK1 at 1 uM using unactive MAPK2 as substrate measured after 40 mins in presence of [gamma33P]ATP by scintillation counting method relative to control
# [23] = system: NCI-H1299; assay: Induction of cell cycle arrest in human H1299 cells assessed as accumulation of cells at G0/G1 phase at 1 uM after 24 hrs by propidium iodide/RNase staining based flow cytometric analysis; type: functional
# Procedure, shortened: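 A549 and H1299 plated at 5×10^5 cells/mL in 6-well plates, treated after adherence for 24 h. Washed with PBS, fixed overnight in ice-cold 75% ethanol, stained with propidium iodide plus RNase A for 30 min at 37 °C, analysed by flow cytometry for phase distribution. Means ± SD, three independent experiments.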
# Mitogen-activated protein kinase kinase kinase 11 (Homo sapiens), sequence (Q16584 whole entry, looked up): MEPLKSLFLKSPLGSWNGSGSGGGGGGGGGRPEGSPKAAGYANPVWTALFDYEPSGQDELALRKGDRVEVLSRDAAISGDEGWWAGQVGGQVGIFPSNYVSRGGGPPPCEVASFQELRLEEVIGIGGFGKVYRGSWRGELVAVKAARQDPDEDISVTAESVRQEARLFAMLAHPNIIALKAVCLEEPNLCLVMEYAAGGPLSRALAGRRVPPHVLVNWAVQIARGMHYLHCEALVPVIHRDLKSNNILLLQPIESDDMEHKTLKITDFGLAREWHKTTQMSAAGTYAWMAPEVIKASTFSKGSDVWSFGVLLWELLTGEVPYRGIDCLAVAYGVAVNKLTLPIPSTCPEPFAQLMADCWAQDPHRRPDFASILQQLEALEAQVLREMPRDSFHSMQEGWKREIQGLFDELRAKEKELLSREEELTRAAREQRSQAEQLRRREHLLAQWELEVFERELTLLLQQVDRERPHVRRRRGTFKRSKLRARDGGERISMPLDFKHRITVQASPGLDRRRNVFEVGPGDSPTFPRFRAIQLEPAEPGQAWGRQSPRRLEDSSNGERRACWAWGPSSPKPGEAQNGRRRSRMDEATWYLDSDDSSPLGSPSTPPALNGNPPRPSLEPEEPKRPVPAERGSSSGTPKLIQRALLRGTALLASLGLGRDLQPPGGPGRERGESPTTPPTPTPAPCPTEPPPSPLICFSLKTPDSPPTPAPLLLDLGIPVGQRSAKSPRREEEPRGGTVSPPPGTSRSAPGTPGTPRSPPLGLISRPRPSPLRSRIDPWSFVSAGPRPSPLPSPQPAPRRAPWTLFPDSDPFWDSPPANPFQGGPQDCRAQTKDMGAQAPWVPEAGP
# Platelet-derived growth factor receptor alpha (Homo sapiens), sequence (P16234 whole entry): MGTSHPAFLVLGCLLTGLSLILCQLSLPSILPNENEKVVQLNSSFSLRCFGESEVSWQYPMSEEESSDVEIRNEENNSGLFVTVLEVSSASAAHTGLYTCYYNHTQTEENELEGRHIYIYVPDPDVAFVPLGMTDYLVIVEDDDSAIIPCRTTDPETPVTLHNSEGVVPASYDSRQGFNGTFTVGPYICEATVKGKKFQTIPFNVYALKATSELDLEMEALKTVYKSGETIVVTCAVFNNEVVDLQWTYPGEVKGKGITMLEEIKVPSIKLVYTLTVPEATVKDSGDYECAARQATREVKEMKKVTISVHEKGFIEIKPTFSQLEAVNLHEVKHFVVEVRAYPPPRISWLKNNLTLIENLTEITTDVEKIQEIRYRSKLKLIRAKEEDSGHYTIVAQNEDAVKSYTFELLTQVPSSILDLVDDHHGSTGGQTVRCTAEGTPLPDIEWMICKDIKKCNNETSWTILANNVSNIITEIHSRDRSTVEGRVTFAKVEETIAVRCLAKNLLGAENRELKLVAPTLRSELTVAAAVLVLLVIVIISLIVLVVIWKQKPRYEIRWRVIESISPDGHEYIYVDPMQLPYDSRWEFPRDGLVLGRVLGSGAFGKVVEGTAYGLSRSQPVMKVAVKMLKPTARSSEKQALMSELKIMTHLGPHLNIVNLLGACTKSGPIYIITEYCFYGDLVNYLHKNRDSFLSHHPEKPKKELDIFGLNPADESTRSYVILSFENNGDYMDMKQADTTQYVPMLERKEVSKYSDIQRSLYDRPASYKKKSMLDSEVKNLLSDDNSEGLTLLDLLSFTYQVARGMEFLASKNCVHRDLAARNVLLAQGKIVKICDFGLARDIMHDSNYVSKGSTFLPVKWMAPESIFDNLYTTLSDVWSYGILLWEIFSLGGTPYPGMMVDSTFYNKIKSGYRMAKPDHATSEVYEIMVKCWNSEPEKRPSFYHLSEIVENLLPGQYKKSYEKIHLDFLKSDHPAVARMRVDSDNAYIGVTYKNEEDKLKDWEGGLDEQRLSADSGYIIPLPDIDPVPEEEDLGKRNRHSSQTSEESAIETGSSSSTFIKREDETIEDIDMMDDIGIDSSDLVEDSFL
# Dual specificity mitogen-activated protein kinase kinase 1 (Homo sapiens), sequence (Q02750 whole entry): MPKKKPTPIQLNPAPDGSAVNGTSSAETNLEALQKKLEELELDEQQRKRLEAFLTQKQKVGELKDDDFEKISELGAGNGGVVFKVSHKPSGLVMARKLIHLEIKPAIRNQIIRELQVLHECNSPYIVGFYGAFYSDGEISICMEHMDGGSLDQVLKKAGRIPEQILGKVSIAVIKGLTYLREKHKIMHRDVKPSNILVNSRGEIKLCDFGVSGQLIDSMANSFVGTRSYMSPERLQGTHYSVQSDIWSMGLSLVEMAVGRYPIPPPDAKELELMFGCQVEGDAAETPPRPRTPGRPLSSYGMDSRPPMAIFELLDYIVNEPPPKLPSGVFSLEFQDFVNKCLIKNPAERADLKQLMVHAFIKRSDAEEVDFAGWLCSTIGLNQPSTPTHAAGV
# Serine/threonine-protein kinase 3 (Homo sapiens), sequence (Q13188 whole entry, the tested form may be a part, canonical isoform): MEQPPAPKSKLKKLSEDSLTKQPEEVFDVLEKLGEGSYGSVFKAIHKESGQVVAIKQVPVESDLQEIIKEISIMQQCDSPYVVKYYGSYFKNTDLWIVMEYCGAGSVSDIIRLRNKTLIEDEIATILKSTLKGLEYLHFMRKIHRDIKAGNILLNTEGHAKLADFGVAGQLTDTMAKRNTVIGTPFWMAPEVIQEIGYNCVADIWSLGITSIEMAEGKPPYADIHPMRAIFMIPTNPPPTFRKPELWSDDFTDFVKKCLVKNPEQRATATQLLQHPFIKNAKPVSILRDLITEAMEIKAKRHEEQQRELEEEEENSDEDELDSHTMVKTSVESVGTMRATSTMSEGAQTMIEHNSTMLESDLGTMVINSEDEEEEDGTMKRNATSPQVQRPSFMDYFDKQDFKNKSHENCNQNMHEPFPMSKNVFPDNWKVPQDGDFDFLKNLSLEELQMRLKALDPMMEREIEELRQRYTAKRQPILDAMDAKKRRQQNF
# Casein kinase I isoform gamma-1 (Homo sapiens), sequence (Q9HCP0 whole entry, looked up, the tested form may be a part, canonical isoform): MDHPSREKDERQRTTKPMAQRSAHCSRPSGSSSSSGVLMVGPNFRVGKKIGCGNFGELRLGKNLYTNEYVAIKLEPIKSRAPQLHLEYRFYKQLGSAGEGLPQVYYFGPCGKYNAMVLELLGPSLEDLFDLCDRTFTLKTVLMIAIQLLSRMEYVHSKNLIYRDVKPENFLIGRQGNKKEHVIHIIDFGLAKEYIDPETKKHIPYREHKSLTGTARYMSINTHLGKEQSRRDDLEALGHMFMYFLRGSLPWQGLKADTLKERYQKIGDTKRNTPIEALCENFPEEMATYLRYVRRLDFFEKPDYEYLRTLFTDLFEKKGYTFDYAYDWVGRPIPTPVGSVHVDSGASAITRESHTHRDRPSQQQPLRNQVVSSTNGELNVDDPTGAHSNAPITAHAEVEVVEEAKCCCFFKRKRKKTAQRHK
# Proto-oncogene tyrosine-protein kinase Src (Homo sapiens), sequence (P12931 2-536 limits assumed): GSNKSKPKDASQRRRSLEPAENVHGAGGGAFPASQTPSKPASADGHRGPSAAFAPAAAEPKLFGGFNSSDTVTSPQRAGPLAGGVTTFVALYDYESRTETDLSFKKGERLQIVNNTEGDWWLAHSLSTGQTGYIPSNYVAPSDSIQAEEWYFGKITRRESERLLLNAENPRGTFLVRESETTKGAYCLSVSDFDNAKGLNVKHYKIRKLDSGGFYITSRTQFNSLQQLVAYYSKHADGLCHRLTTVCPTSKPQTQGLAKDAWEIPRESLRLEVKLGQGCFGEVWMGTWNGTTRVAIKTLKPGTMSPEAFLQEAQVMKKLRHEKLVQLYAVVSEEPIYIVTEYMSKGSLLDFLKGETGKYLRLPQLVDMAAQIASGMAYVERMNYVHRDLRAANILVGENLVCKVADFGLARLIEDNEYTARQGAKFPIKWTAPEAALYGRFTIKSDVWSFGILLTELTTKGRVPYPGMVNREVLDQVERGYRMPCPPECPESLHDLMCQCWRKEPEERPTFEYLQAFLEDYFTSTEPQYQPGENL
# Serine/threonine-protein kinase MAK (Homo sapiens), sequence (P20794 whole entry): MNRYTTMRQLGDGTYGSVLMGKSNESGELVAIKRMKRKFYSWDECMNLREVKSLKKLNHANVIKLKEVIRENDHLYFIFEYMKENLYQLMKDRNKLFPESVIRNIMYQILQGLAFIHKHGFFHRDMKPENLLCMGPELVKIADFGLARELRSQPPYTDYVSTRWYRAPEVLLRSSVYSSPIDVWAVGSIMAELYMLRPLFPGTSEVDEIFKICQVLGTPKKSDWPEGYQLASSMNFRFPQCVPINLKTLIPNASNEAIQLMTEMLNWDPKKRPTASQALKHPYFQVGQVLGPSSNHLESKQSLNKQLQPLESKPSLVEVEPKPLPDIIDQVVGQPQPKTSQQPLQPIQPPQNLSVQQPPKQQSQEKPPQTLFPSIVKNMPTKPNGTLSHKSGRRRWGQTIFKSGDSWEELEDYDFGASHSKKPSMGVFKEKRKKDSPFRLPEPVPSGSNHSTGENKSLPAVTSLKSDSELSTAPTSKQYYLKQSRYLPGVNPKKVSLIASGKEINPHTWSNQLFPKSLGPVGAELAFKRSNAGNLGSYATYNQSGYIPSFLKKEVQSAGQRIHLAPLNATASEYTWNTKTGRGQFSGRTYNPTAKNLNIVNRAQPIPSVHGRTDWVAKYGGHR
# Serine/threonine-protein kinase PAK 3 (Homo sapiens), sequence (O75914 whole entry, looked up): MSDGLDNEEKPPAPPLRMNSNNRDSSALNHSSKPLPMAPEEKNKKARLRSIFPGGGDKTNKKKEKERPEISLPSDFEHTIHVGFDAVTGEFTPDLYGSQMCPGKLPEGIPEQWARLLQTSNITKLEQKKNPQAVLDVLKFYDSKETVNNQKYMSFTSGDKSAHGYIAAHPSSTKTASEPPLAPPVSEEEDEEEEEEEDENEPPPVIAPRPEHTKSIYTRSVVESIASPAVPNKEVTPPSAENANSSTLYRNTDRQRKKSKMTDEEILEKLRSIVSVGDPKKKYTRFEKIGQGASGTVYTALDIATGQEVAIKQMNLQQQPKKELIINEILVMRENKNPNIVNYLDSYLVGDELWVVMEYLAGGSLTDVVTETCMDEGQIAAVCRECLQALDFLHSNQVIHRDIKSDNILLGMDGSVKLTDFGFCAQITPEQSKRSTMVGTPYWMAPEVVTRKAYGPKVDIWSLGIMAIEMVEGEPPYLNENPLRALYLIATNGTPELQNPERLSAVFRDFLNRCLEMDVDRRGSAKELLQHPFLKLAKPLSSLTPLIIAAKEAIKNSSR
smiles,measurement,setting,value
CN(C)C(=O)c1cc2cnc(Nc3ccc(NC(=O)CCCCCCCN=C=S)cc3)nc2n1C1CCCC1,IC50,[1],1990 nM
same,Activity,[2],Dose-dependent effect
same,Activity,[3],Active
same,Activity,[4],Active
same,CLH,[5],57 µL/min/mg
same,inhibition,[6],3%
same,inhibition,[7],-7%
same,inhibition,[8],14%
same,inhibition,[9],90%
same,inhibition,[10],43%
same,inhibition,[11],11%
same,inhibition,[12],-5%
same,inhibition,[13],2%
same,inhibition,[14],9%
same,inhibition,[15],7%
same,inhibition,[16],35%
same,inhibition,[17],22%
same,inhibition,[18],0%
same,inhibition,[19],43%
same,inhibition,[20],34%
same,inhibition,[21],94%
same,inhibition,[22],22%
same,Activity,[23],inactive
